ARFGAP1 inh – rat ARFGAP1 inhibition | inhibition, % at 16.5 µM | Q62848 | Arfgap1-stimulated ARF1 GTP hydrolysis, GDP FP detection | 360,000 compounds, 0.26% hits;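 active means inhibition above a per-plate limit, mean inhibition of low control wells plus 3 SD, cut at about 25% in these data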;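 further: 0% = DMSO wells with enzyme and 100% = wells lacking Arfgap1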
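Repeats: one replicate per compound; assay system: rat Arfgap1 catalytic domain, aa 1-136; times: enzyme reaction 120 min at 25 °C after 20 min preincubation; detection: FP of antibody-bound GDP Alexa 633 tracer, ex 620/em 688 nm; benchmarks: high control wells lacking Arfgap1, low control full reaction with DMSO; reagent: human ARF1(Δ1-17)-GTP substrate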
FGF22 binding – FGF22 (human) thermal shift binding; Q9HCT0; recombinant FGF22 thermal shift, SYPRO orange fluorescence; percent of sucrose octasulfate shift, DMSO zero; activity (Tm shift, normalised), % at 9.99 µM; 340,000 compounds, 1.5% hits;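 active means mean Tm shift, scaled 0 neutral to 100 positive control, at about 1.3% or above, every replicate too, limit read from the data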
Target sequence (Q9HCT0 whole entry, looked up): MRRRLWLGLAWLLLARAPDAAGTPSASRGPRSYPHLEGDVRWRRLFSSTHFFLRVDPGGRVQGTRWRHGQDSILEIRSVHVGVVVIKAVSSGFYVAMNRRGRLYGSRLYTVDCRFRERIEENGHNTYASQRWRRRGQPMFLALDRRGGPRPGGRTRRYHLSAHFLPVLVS
Rtt109 Vps75 – inhibitors of Candida albicans Rtt109/Vps75 histone acetyltransferase | AID 540336 | Q5AAJ8 | purified Rtt109/Vps75, ThioGlo CoA-SH fluorescence, 4 h | 330,000 compounds, 0.16% hits | inhibition, % at 34.9 µM;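 active means inhibition of at least 50% in every replicate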
Target sequence (Q5AAJ8 whole entry, looked up): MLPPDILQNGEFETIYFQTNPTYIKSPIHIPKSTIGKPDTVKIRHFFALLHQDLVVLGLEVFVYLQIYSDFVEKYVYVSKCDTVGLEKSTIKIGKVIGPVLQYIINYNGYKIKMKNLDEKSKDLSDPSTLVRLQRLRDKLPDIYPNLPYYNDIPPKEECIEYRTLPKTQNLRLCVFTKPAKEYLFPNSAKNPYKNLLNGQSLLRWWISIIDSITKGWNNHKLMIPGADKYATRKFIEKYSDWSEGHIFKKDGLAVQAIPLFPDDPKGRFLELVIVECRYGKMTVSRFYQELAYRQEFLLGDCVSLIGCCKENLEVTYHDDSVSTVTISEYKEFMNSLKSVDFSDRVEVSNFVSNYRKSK
ASAP1 GAP inh – ASAP1 ArfGAP inhibition; ASAP1-stimulated ARF1 GTP hydrolysis, GDP FP detection; AID 624377; 360,000 compounds, 0.19% hits; inhibition, % at 16.5 µM; in the data active means inhibition above about 25%;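 further: 0% = vehicle with enzyme and substrate and 100% = no enzyme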
Efflux pump mplx – blocks antifungal efflux pumps in multiplex yeast assay; S. cerevisiae Candida pump triplex, Nile Red efflux; inhibition, % at 10 µM; 330,000 compounds, 0.44% hits;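 active means plate passing quality check with inhibition over a set limit, or well fluorescence over plate mean plus 4 SD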;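 further: Nile Red retained in pooled yeast measured as flow cytometry median fluorescence; 0% = buffer negative control and 100% = Enniatin B positive control; higher means more Nile Red kept so more efflux inhibition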
ASAP1 GAP conf – ASAP1 inhibition confirmed | 620 compounds, 37% hits | shares compounds with ASAP1 GAP inh | ASAP1-stimulated Arf1 GTPase, GDP fluorescence polarization | inhibition, % at 16.5 µM;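 active means mean inhibition over triplicates exceeds the hit threshold derived for the earlier primary screening run, cut at about 25% in these data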
An asterisk follows results filed as active. An excerpt weighted towards active compounds, which were near 1.9% of everything screened.

For COc1ccc(NS(=O)(=O)c2ccc(C)c(C(=O)N(C)CC(=O)Nc3cccc(OC)c3)c2)cc1 the results were ARFGAP1 inh 3, FGF22 binding -1, Rtt109 Vps75 6, ASAP1 GAP inh -5 and Efflux pump mplx 0.
O=C(CSc1ncnc2scc(-c3ccccc3)c12)N1CCN(Cc2ccc3c(c2)OCO3)CC1 was read as ARFGAP1 inh 11, FGF22 binding 0, Rtt109 Vps75 3, ASAP1 GAP inh 31*, Efflux pump mplx 0 and ASAP1 GAP conf 46*.
For O=C(CCN1C(=O)C2C3CCC(C3)C2C1=O)Nc1ccccc1Cl (stereo unspecified) the results were ARFGAP1 inh 8, FGF22 binding 0, Rtt109 Vps75 -6, ASAP1 GAP inh -7 and Efflux pump mplx 0.
`NS(=O)(=O)c1ccc(NC(=S)N2CCC(O)CC2)cc1` gave ARFGAP1 inh -3, FGF22 binding 0, Rtt109 Vps75 0, ASAP1 GAP inh 7 and Efflux pump mplx 0.
Screening O=C(Nc1cccc(-c2csc(Nc3ccc(Cl)cc3)n2)c1)c1ccccc1 returned ARFGAP1 inh 24, FGF22 binding 0, Rtt109 Vps75 -4, ASAP1 GAP inh 26*, Efflux pump mplx 0 and ASAP1 GAP conf 26*.
c1ccc(NC2=Nc3ccccc3CC2)cc1 was read as ARFGAP1 inh 0, Rtt109 Vps75 -2, ASAP1 GAP inh 8 and Efflux pump mplx 0.
For O=C(CCC(=O)c1cccs1)OCC(=O)N1CCN(C(=O)c2ccco2)CC1 the results were ARFGAP1 inh 5, Rtt109 Vps75 -2, ASAP1 GAP inh 4 and Efflux pump mplx 0.
Screening O=[N+]([O-])c1cccc(-c2cc(-c3cc(Br)ccc3O)[nH]n2)c1 returned ARFGAP1 inh 21, FGF22 binding 0, Rtt109 Vps75 -3, ASAP1 GAP inh 25*, Efflux pump mplx 2 and ASAP1 GAP conf 17.
`O=C1C(O)=C(O)C(=O)c2ccccc21` gave ARFGAP1 inh 4, FGF22 binding 0, Rtt109 Vps75 20, ASAP1 GAP inh 30*, Efflux pump mplx 0 and ASAP1 GAP conf 10.
For COc1ccc(-n2nc(C(=O)NCC(=O)Nc3ccccn3)c3ccccc3c2=O)cc1Cl the results were ARFGAP1 inh 12, Rtt109 Vps75 -45, ASAP1 GAP inh 51* and ASAP1 GAP conf 61*.
CC(=O)Nc1ccc(CN(C)c2c(C)nc3ccc(C(=O)NCCc4ccccn4)cn23)cc1 was read as ARFGAP1 inh 4, FGF22 binding 0 and ASAP1 GAP inh 11.
`CC(C)NC(=O)Nc1ccc2c(c1)C(=O)N([C@H](C)CO)C[C@@H](C)[C@@H](CN(C)C)OCCCC[C@@H](C)O2` gave FGF22 binding 0.
For COc1ccc(C(=O)CN2CCN(S(=O)(=O)c3cccc([N+](=O)[O-])c3)CC2)cc1OC the results were ARFGAP1 inh 3, FGF22 binding 1, Rtt109 Vps75 -1, ASAP1 GAP inh 6 and Efflux pump mplx 0.
`Cn1c(N)c(C(C[N+](=O)[O-])c2ccccc2Cl)c(=O)n(C)c1=O` (stereo unspecified) gave ARFGAP1 inh 11, FGF22 binding 0, Rtt109 Vps75 -9, ASAP1 GAP inh 56*, Efflux pump mplx 0 and ASAP1 GAP conf 4.
Screening COc1ccccc1CNc1nc(NCCOc2ccccc2)c2sccc2n1 returned ARFGAP1 inh 7, FGF22 binding 1, ASAP1 GAP inh 25* and ASAP1 GAP conf 16.
For Cc1cc([N+](=O)[O-])c(C)cc1-c1ccc(/C=N/NC(=O)c2cccnc2)o1 the results were ARFGAP1 inh -3, FGF22 binding 0, Rtt109 Vps75 12, ASAP1 GAP inh 25*, Efflux pump mplx 0 and ASAP1 GAP conf 21.
For CCOc1ccc(Cl)cc1S(=O)(=O)NCc1cccnc1 the results were ARFGAP1 inh 4, Rtt109 Vps75 -9, ASAP1 GAP inh -8 and Efflux pump mplx 0.
CN(C)CCNc1ncnc2sc(-c3ccccc3)cc12 was read as ARFGAP1 inh -13, FGF22 binding 0, Rtt109 Vps75 -2, ASAP1 GAP inh -8 and Efflux pump mplx 0.
Screening Cc1ccc(S(=O)(=O)c2c(N)n(CCCO)c3nc4ccccc4nc23)cc1 returned ARFGAP1 inh 25, Rtt109 Vps75 inactive, ASAP1 GAP inh 20 and Efflux pump mplx 0.
For COc1cc(C(=O)Nc2ccc3c(c2)C(=O)c2ccccc2C3=O)cc(OC)c1OC the results were ARFGAP1 inh -13, Rtt109 Vps75 10, ASAP1 GAP inh 3 and Efflux pump mplx 0.
`Cc1ccc(/C=C/C(=O)OCC(=O)NCCN2C(=O)CSC2=O)cc1` gave ARFGAP1 inh 5, FGF22 binding 0, Rtt109 Vps75 10, ASAP1 GAP inh 6 and Efflux pump mplx 0.
`O=C(CN1C(=O)NC(Cc2c[nH]c3ccccc23)C1=O)Nc1ccccc1Br` (stereo unspecified) gave ARFGAP1 inh -3, FGF22 binding 0, Rtt109 Vps75 -4, ASAP1 GAP inh -3 and Efflux pump mplx 0.
Screening C=CCN=C1NC(c2ccc(F)cc2)C(C(=O)OC)=C(C)N1Cc1ccccc1C(F)(F)F (stereo unspecified) returned ARFGAP1 inh 9, FGF22 binding 0, ASAP1 GAP inh 25* and ASAP1 GAP conf -2.
For CC(=O)Oc1ccc2ccccc2c1C(NC(=O)Cc1ccccc1)c1ccc(Cl)cc1 (stereo unspecified) the results were ARFGAP1 inh 2, Rtt109 Vps75 4, ASAP1 GAP inh 140*, Efflux pump mplx 0 and ASAP1 GAP conf 6.
`CCO[C@H]1OC(C(=O)Nc2ccccc2)=C[C@@H](c2csc3ccccc23)[C@@H]1CCCO` gave ARFGAP1 inh 16, FGF22 binding 0, Rtt109 Vps75 4, ASAP1 GAP inh 25* and ASAP1 GAP conf 19.
CCNC(=O)COc1ccc(/C=N/NC(=O)c2cccnc2)cc1OC was read as ARFGAP1 inh 9, FGF22 binding 0, Rtt109 Vps75 7, ASAP1 GAP inh 8 and Efflux pump mplx 0.
Screening Cn1c(N)c(C(=O)COC(=O)c2cc(S(=O)(=O)N3CCCCC3)ccc2Cl)c(=O)n(C)c1=O returned ARFGAP1 inh -5, FGF22 binding 0, Rtt109 Vps75 26, ASAP1 GAP inh 0 and Efflux pump mplx 0.
Screening Cc1ccc(NC(=O)CN2C(=O)S/C(=C\c3cc(Cl)c(OCC(=O)O)c(Cl)c3)C2=O)cc1 returned ARFGAP1 inh 37*, FGF22 binding 0, Rtt109 Vps75 1, ASAP1 GAP inh 65*, Efflux pump mplx 0 and ASAP1 GAP conf 75*.
Screening CCOC(=O)Cc1csc(NC(=O)CSc2nnc(C)n2C)n1 returned ARFGAP1 inh 12, Rtt109 Vps75 4, ASAP1 GAP inh 16 and Efflux pump mplx 0.
C[C@H](O)[C@@H]1C(=O)N2CCc3c([nH]c4c(-c5ccc6c(c5)OCO6)cccc34)[C@@H]2C[C@@H]1N(C)C(=O)Nc1ccccc1 was read as ARFGAP1 inh -3, FGF22 binding 0, ASAP1 GAP inh 29* and ASAP1 GAP conf 20.

Bioassay records (PubChem BioAssay)
